Among the data in ChEMBL document CHEMBL1138230, “Synthesis and SAR comparison of regioisomeric aryl naphthyridines as potent mGlu5 receptor antagonists” (Bioorg Med Chem Lett, 2007) are Activity and IC50 values, retold here.

A value given as a limit tells only on which side of the number the result lay.

One data set concerns Rattus norvegicus. Put plainly: Inhibition of change in hind paw weight distribution in monosodium iodoacetate-induced osteoarthritis rat model at 10 mg/kg, ip after 6 hrs. Further details: dose 10 mg/kg, route intraperitoneal; call rule not given here. The note with it: in vivo. It is filed as organism-based.
Take `COc1cc(OC)cc(-c2ccc3ccc(C)nc3n2)c1`: the outcome was Active.

The target in a further data set is Metabotropic glutamate receptor 5 (Rattus norvegicus, UniProt P31424). Put plainly: Antagonist activity at rat mGlu5 receptor expressed in CHO cells assessed as inhibition of quisqualate-stimulated calcium mobilization. It is filed as functional, cell-based.
Sequence of Metabotropic glutamate receptor 5 (P31424 whole entry): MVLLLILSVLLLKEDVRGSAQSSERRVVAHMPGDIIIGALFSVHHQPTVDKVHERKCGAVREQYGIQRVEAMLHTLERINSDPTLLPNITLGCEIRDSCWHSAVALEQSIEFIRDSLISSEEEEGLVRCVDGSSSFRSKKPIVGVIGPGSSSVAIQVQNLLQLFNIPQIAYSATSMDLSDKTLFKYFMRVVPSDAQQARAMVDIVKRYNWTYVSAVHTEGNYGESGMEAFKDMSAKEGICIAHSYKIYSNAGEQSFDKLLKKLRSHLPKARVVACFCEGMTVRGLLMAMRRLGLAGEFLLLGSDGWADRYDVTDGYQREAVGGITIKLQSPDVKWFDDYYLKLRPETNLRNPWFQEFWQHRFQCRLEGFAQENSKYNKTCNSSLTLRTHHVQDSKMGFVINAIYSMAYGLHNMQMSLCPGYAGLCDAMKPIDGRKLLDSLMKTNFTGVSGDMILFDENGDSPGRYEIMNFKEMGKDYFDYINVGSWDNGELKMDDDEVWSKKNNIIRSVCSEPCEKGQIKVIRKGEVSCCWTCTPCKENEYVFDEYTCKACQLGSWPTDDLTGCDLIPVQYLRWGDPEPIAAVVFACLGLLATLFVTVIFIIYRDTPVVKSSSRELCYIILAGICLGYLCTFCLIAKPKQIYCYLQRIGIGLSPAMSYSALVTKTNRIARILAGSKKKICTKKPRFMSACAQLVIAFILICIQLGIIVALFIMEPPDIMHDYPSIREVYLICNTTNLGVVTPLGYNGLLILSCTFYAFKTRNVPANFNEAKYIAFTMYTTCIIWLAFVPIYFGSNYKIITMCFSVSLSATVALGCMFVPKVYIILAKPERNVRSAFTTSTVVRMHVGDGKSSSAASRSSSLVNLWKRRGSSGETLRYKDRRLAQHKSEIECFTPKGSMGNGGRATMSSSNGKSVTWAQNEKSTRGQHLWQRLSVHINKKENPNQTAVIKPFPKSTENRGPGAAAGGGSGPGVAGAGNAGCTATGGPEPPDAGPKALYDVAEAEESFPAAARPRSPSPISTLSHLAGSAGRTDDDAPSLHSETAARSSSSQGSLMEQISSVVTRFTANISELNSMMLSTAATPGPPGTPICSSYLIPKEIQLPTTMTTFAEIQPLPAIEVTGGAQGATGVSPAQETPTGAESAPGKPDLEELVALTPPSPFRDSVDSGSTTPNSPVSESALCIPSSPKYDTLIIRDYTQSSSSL
Conditions: not given
The essentials:
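CHO cells stably expressing rat mGlu5; inhibition of quisqualate-stimulated calcium mobilization read by FLIPR. Values are geometric means of two or more experiments.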
A general note: Calcium assays in cells follow changes in intracellular calcium, usually with a dye or a luminescent sensor.
Usually IC50 stands for the point on the concentration scale where inhibition reaches its midpoint. For the compound `COc1cc(C#N)cc(-c2cnc3cccnc3c2)c1`, the IC50 stood at 55 nM.
Same read-out and setting: the same measure for `N#Cc1cccc(-c2cnc3cccnc3c2)c1`: 18600 nM; for `COc1cc(C#N)cc(-c2cc3nc(C)ccc3cn2)c1`: 6.19 nM.
Still for that read-out and setting: the same measure for `Cc1cccc(-c2ccc3ccc(C)nc3n2)c1`: 277 nM; for `COc1cc(OC)cc(-c2ccc3cccnc3n2)c1`: 67 nM; for `COc1cc(OC)cc(-c2cc3ncccc3cn2)c1`: 6070 nM.
For `COc1cc(OC)cc(-c2cc3nc(C)ccc3cn2)c1`, the concentration for half-maximal inhibition (IC50) was found to be 345 nM.
As for `Cc1cccc(-c2cc3ncccc3cn2)c1`, the IC50 was found to be 1270 nM.
As to `Cc1ccc2ccc(-c3cccc(C#N)c3)nc2n1`, the concentration for half-maximal inhibition (IC50) came out at 480 nM.
For `Cc1cccc(-c2ccc3cccnc3n2)c1`, the IC50 is 225 nM.
On the same count and under the same terms, for `COc1cccc(-c2cc3nc(C)ccc3cn2)c1` the value was 7900 nM.
On the same count and under the same terms, for `Cc1ccc2ccc(-c3cccc(Cl)c3)nc2n1` the value was 177 nM; for `Cc1ccc(-c2ccc3cccnc3n2)cc1C`, 45 nM; for `Cc1cccc(-c2cc3nc(C)ccc3cn2)c1`, 676 nM.
As for `Cc1cccc(-c2cnc3cccnc3c2)c1`, the half-inhibitory concentration (IC50) was 15700 nM.
On the same count and under the same terms, the same measure for `Cc1cc(F)cc(-c2cc3ncccc3cn2)c1`: 6570 nM.
Same read-out and setting: for `Cc1cc(C)cc(-c2cnc3cccnc3c2)c1` the value was > 30000 nM; for `Cc1ccc2ccc(-c3cc(F)cc(F)c3)nc2n1`, 181 nM; for `Cc1ccc2cnc(-c3ccccc3)cc2n1`, > 30000 nM.
Still for that read-out and setting: the same measure for `Cc1ccc2ccc(-c3ccccc3)nc2n1`: 664 nM; for `Cc1cc(F)cc(-c2cc3nc(C)ccc3cn2)c1`: 2930 nM.
For the compound `N#Cc1cccc(-c2ccc3cccnc3n2)c1`, the IC50 was 115 nM.
Same read-out and setting: the same measure for `COc1cc(C#N)cc(-c2cc3ncccc3cn2)c1`: 68 nM.
On to `N#Cc1cc(F)cc(-c2cc3ncccc3cn2)c1`, for which the IC50 is 1590 nM.
Regarding `c1ccc(-c2cc3ncccc3cn2)cc1`, the IC50 is > 30000 nM.
The same measure, in the same setting: for `Cc1ccc2ccc(-c3cccc(Br)c3)nc2n1` the value was 47.9 nM.
On the same count and under the same terms, the same measure for `COc1cc(OC)cc(-c2ccc3ccc(C)nc3n2)c1`: 51.7 nM; for `c1ccc(-c2ccc3cccnc3n2)cc1`: 1840 nM; for `Cc1ccc(-c2cnc3cccnc3c2)cc1C`: 12000 nM.
In the case of `COCOc1cc(C#N)cc(-c2cc3ncccc3cn2)c1`, the IC50 is 468 nM.

For the next data set, the system named is Rattus norvegicus. Put plainly: Inhibition of change in hind paw weight distribution in monosodium iodoacetate-induced osteoarthritis rat model at 10 mg/kg, ip after 4 hrs. Details: dose 10 mg/kg, route intraperitoneal. The note with it: in vivo. It is filed as organism-based.
As for `COc1cc(OC)cc(-c2ccc3ccc(C)nc3n2)c1`, the result was Active.

The test system of the next data set is Rattus norvegicus. Put plainly: Inhibition of change in hind paw weight distribution in monosodium iodoacetate-induced osteoarthritis rat model at 10 mg/kg, ip after 2 hrs. It is filed as organism-based. Further details: dose 10 mg/kg, route intraperitoneal. The following applies: in vivo.
With `COc1cc(OC)cc(-c2ccc3ccc(C)nc3n2)c1`, the outcome was Active.
